Only some compounds are listed: those with a hit (about 3.8% of all), similar ones and a draw of the others.
Beta2AR agonist – human beta-2 adrenergic receptor agonism by FAP; P07550; 340,000 compounds, 0.43% hits; Am2.2-beta2AR cells, FAP receptor internalization, flow cytometry; response, % (no concentration beside the values);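 active = response above a set limit, near 3 SD of response in nonfluorescent compounds, cut at about 42% in these data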
Target sequence (P07550 whole entry, looked up): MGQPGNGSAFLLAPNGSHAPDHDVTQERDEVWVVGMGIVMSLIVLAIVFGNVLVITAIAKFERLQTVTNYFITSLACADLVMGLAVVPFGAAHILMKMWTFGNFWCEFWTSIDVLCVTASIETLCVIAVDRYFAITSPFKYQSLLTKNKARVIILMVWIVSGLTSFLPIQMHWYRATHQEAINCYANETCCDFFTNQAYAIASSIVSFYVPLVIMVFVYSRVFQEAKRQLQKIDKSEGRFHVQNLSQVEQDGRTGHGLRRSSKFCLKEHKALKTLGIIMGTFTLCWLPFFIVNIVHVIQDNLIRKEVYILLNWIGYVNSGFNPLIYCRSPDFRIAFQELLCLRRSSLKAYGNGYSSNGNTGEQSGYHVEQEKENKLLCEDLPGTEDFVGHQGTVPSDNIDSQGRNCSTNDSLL
rCAG RNA binder – molecules binding r(CAG) RNA repeats. inhibition, % at 3 µM. 370,000 compounds, 1.3% hits. r(CAG) RNA repeat, TO-PRO-1 dye displacement fluorescence;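 active = inhibition above the plate cutoff, the mean of all test compounds on that plate plus 3 SD, cut at about 35% in these data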;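 also: 0% = DMSO alone and 100% = 100 µM mitoxantrone as full dye displacement; higher means more dye released from RNA so lower well fluorescence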
Exocytosis inh – blocks lytic granule exocytosis; inhibition, % at 10 µM; 360,000 compounds, 0.66% hits; TALL-104 LAMP-1 surface exposure, flow cytometry; cells stimulated with thapsigargin and PMA; AID 651702;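 active = inhibition above about 55%, limit read from the data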
MPTP block – blocks calcium-induced mitochondrial swelling; inhibition, % at 10 µM; AID 602449; 360,000 compounds, 1.4% hits; isolated mouse mitochondria, Ca2+ swelling absorbance, 30 min;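 active = inhibition of 50% or more, scaled per plate between neutral and stimulator controls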;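 also: 0% = DMSO wells given calcium and 100% = 1 mM EGTA wells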
V-ATPase pHluor – regulators of yeast V-ATPase proton transport; S. cerevisiae, pHLuorin cytosolic pH fluorescence; response, % at 10 µM; 350,000 compounds, 0.37% hits; in the data active = response mostly above about 7.3%, no sharp cut-off; inactive = mostly below about 5.4%; also: actives read high
T cell HTS – T cell immune modulation candidate. 2C CD8+ T cell-vesicle binding, flow cytometry; hits give low values. response (vesicle binding), % at 7 µM. 330,000 compounds, 0.068% hits;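 active = response, share of CD8 T cells binding vesicles, and their 90th percentile fluorescence all below set limits, cut at about 80% in these data, passing the limit was not always enough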;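 also: values below 100% mean blocked vesicle binding to the CD8+ T cells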
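Assay system – 2C mouse CD8+ T cells · Also added – QL9-loaded Drosophila micro-vesicles · Timing – Cell–vesicle co-incubation 1.5 h at 37 °C, staining 20 min on ice · Signal – flow cytometry of vesicle-bound cells · Measure – percent CD8+ FL2 mean versus row control · Controls – Peptide-free naked vesicles (low) and QL9 vesicles with 0.7% DMSO vehicle (high)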
Exocytosis CP01 – blocks lytic granule exocytosis. shares compounds with Exocytosis inh. TALL-104 cells, LAMP-1 externalization, flow cytometry; stimulated with PMA plus thapsigargin. 1,500 compounds, 11% hits. AID 651954. inhibition, % at 10 µM; in the data active = inhibition above about 60%;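 also: 0% = stimulated vehicle wells and 100% = unstimulated wells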
* marks the source's active call; other numbers are inactive results; / = no result shown.

SMILES	Beta2AR agonist	rCAG RNA binder	Exocytosis inh	MPTP block	V-ATPase pHluor	T cell HTS	Exocytosis CP01
CCCCn1nnnc1C(c1cccc2ccccc12)N1CCN(C/C=C/c2ccccc2)CC1 (stereo not drawn)	/	7	58*	4	/	/	28
COc1ccccc1C(=O)NCC1(c2ccccc2)CCCC1	-13	-7	80*	-2	-1	274	-1
CCOC(=O)c1sc2nc3c(SCCC#N)cc(C(=O)c4cc(F)ccc4O)cn3c(=O)c2c1C	-1	9	-1	6	-6	283	/
O=S1(=O)CC2c3ccc(F)cc3CN2CN1C1CCCC1 (stereo not drawn)	/	10	/	/	/	/	/
Cc1cc(-c2ccccc2)nc2cc(C(=O)N(Cc3ccccc3)Cc3ccccc3)nn12	-1	16	80*	3	1	162	-2
Cc1cc(C)n(-c2nc(SCCN(C)C)c3c4c(sc3n2)CCCC4)n1	23	8	70*	5	-4	255	33
COCC(=O)N(C)[C@H]1C[C@H]2c3[nH]c4c(-c5ccc6c(c5)OCO6)cccc4c3CCN2C(=O)[C@H]1[C@H](C)O	/	6	/	/	/	/	/
O=C(CSc1nnc(-c2cccnc2)n1Cc1ccco1)Nc1ccc(F)cc1Cl	/	6	/	/	/	/	/
CCN1CCN(CCNC(=O)c2ccc(/C=C3/Sc4ccccc4N(Cc4cccc(Cl)c4)C3=O)cc2)CC1	38	3	79*	-6	5	227	55
Cc1ccc(-c2csc3ncn(-n4c(C)ccc4C)c(=O)c23)o1	5	-2	56*	-4	-2	136	-14
CCOc1cc(S(=O)(=O)NCc2cccs2)ccc1Cl	-3	2	-2	-5	0	212	/
COc1ccc(OC)c(NC(=O)Nc2ccc(O)c3ccccc23)c1	-4	15	82*	5	-2	99	-9
COc1ccc(S(=O)(=O)N(C(=O)c2ccco2)c2cc3sc(=O)oc3c3ccccc23)cc1	28	98*	83*	1	-2	413	-13
CCCC(=O)c1ccc(N2CCN(C(=O)c3ccccc3)CC2)c(F)c1	-12	-8	-4	2	-2	226	/
COc1ccccc1N1CCN(C(=O)c2cc3c(C)nn(-c4ccccc4)c3s2)CC1	/	6	/	/	/	/	/
CCC(CC)c1nnc(NC(=O)c2cccc(S(=O)(=O)N3CCc4ccccc43)c2)s1	3	13	8	7	-4	452	/
CCC(C)C(=O)Nc1nnc(SCC(=O)Nc2ccc(F)cc2)s1 (stereo not drawn)	-5	-2	-5	0	-1	0	/
FC(F)(F)c1cccc(NC(=S)NNC(=S)Nc2ccc(Cl)cc2)c1	/	/	/	/	/	422	/
CCC1(C)CC2(CCCN(CCC(O)(c3ccccc3)c3ccccc3)C2)CCO1 (stereo not drawn)	-3	-9	58*	0	-2	159	-11
COc1ccc(S(=O)(=O)Nc2ccc(O)c3ccccc23)cc1	39	19	87*	11	12	359	6
COc1ccc(S(=O)(=O)c2c(O)cc(C)c(NS(=O)(=O)c3ccccc3)c2C)cc1	-1	5	70*	2	-2	251	-5
CCN(CC)S(=O)(=O)c1nnc(NC(=O)c2ccco2)s1	-6	7	-14	0	-5	402	/
N=c1oc2ccccc2cc1C(=O)Nc1ccccc1	11	2	-2	2	0	203	/
COc1ccc(-c2noc(CCC(=O)Nc3ccc4c(c3)OCCO4)n2)cc1	2	-4	0	28	10	226	/
N#Cc1cccc(Cn2ccc3ccc(-c4ccc5ccn(Cc6ccccc6)c5c4)cc32)c1	/	20	/	/	/	/	/
SMILES	Beta2AR agonist	rCAG RNA binder	Exocytosis inh	MPTP block	V-ATPase pHluor	T cell HTS	Exocytosis CP01
Cc1cc(OCC(C)CN2CCC(C(O)(c3ccccc3)c3ccccc3)CC2)ccc1Br (stereo not drawn)	/	6	/	/	/	/	/
O=C(Cn1sc2ccccc2c1=O)NC12CC3CC(CC(C3)C1)C2	3	/	104*	21	-3	238	100*
COc1ccc([N+](=O)[O-])cc1NC(=O)C(C)Sc1ccccc1 (stereo not drawn)	3	-1	-1	2	-2	0	/
COC(=O)c1ccc(N2CCCCC2)c(NC(=O)c2ccco2)c1	1	-2	93*	-1	6	168	-4
CC(C)(C)C(=O)NC(=O)Nc1ccccc1C(F)(F)F	1	-2	109*	2	-1	483	-9
O=S1(=O)c2ccc(Br)cc2OC[C@@H](Cc2ccccc2)N1Cc1cn(CCC2OCCCO2)nn1	/	3	/	/	/	/	/
Cn1c(-c2ccsc2)c(-c2cccs2)c2cc(Br)ccc21	2	15	-4	1	-2	259	/
COc1cccc(-c2nc(NCc3ccco3)c3ccccc3n2)c1O	14	22	-2	4	0	225	/
O=C(Nc1c(-c2ccccc2)nc2ncccn12)c1ccccc1	/	6	/	/	/	/	/
CCOC(=O)c1c2c(n(Cc3ccccc3)c1C)C(=O)C(=O)c1ccccc1-2	10	7	99*	4	-3	/	50
CCOC(=O)Cn1c(=N)n(CCOc2ccc(Br)cc2)c2ccccc21	16	11	66*	3	0	168	1
COC(=O)c1cc(-c2cccc3c2sc2ccccc23)c(=O)n2c1CCC2	/	9	/	/	/	/	/
O=C(Nc1ccc([N+](=O)[O-])cc1)N1CCc2ccccc2C1	2	5	85*	0	-5	/	-12
COC(=O)[C@]12C[C@H](CC(=O)N3CCN(C(=O)c4ccco4)CC3)C(=O)N(CCc3ccc(OC)c(OC)c3)C1=C[C@H](C(C)(C)C)O[C@@H]2C	/	4	/	/	/	/	/
CC1CC(=O)c2cnc(N3CCOCC3)nc2C1 (stereo not drawn)	7	2	100*	0	2	251	-4
C[C@@H]1CCN(C2CC2)S(=O)(=O)c2c(cccc2N2CC[C@H](O)C2)O1	/	2	/	/	/	/	/
CCOC(=O)C1=C(C)N(c2ccccc2)C(=O)C1	13	4	100*	-1	3	526	-14
COc1ccc(N=N/C(=C\O)C(=O)c2cccs2)cc1	26	5	6	0	1	274	/
C=CCN1C[C@H](COC(=O)c2cccc(C)c2)Oc2cccc(F)c2S1(=O)=O	/	2	/	/	/	/	/

Screening results (PubChem)
